Assay [1] deals with T1, L-lactate dehydrogenase A chain (Homo sapiens, UniProt P00338). Nature of the assay: Inhibition of human LDH-A using pyruvate as substrate and NADH as cofactor at 125 uM after 5 mins by calorimetric assay relative to control.
For assay [2], the target named is L-lactate dehydrogenase B chain (Homo sapiens) (UniProt P07195). Nature of the assay: Inhibition of human LDH-B using pyruvate as substrate and NADH as cofactor at 125 uM after 5 mins by calorimetric assay relative to control. The method, boiled down: (§1)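 Purified human LDH1 (LDH-B4), run as for LDH-A but only under pyruvate saturation (2 mM sodium pyruvate) with 25 µM NADH. Test compound at 125 µM, 37 °C, phosphate buffer. Activity is the A340 decrease from NADH consumption, read every 30 s for 5 min. Percent inhibition is relative to control, as mean ± SD of two or more independent experiments. Detection limit is 3%.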
Sequence of L-lactate dehydrogenase B chain (Homo sapiens) (P07195 2-334 limits assumed): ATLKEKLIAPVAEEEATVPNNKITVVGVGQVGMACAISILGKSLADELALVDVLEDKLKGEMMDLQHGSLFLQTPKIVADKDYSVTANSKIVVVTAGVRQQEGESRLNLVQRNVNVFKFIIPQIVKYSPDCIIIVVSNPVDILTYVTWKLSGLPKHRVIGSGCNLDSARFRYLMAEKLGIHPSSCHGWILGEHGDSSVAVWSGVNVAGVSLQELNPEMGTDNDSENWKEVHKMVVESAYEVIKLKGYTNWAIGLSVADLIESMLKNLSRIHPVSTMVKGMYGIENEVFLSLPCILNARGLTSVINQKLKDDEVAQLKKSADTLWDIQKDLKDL

Assay [3] concerns MSTO-211H. The assay can be described thus: Cytotoxicity against human MSTO-211H cells after 48 hrs by sulforhodamine B assay. The format is functional, cell-based. The method, boiled down:
(§2)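 Cells grown in RPMI 1640 with 10% FCS, 2 mM glutamine and penicillin/streptomycin, at 37 °C in 5% CO2 under normoxia. Compounds (10 mM DMSO stocks) are added on day 1 after plating at 1–100 µM, in triplicate, for 48 h. DMSO 0.25% v/v serves as control. Cells are TCA-fixed, stained with SRB and read at 492 nm. Growth is calculated relative to T0 and control. IC50 reported as mean ± SD from at least two experiments.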

Assay [4] addresses L-lactate dehydrogenase B chain (Homo sapiens) (UniProt P07195). Nature of the assay: Inhibition of human LDH-B using saturating concentration of pyruvate and NADH as cofactor after 5 mins by calorimetric assay relative to control. The method, boiled down:
as §1

Assay [5] is described as follows: Cytotoxicity against human LPc006 cells grown in hypoxic condition after 48 hrs by sulforhodamine B assay relative to normoxygenated cells. The note with it: LPc006, 48 h. The format is functional, cell-based. The method, boiled down:
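LPC006 primary pancreatic cancer cells are treated with compounds at 1–100 µM for 48 h under hypoxia (1% O2, 5% CO2, 94% N2, 37 °C). Read-out is the SRB assay at 492 nm with growth calculated relative to T0 and control. IC50 is the mean ± SE of three independent experiments and is compared with normoxic cells by Student's t-test.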
For orientation: The SRB assay estimates cell density from bound dye.

For assay [6], the system named is NCI-H630. Nature of the assay: Induction of apoptosis in human NCI-H630 cells assessed as appearance of sub-G1 cell subpopulation at compound IC50 after 24 hrs by flow cytometry. The format is functional, cell-based. Put shortly: (§3)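 Cells are trypsinized, pelleted and stained with cold propidium iodide buffer for 30 min on ice. DNA content is measured by flow cytometry (10 000 cells/sample) to give G0/G1, S and G2/M fractions and the sub-G1 population. Results are mean ± SE of three experiments, analyzed by t-test or ANOVA.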

The nature of assay [7]: Cytotoxicity against human ADDP cells after 48 hrs by sulforhodamine B assay. The format is functional, cell-based. The method, boiled down:
as §2

Assay [8] in a line: Cytotoxicity against human LPc028 cells after 48 hrs by sulforhodamine B assay. The format is functional, cell-based. The note with it: LPc028, 48 h. The method, boiled down:
as §2

Assay [9] has as its system NCI-H2052. The assay can be described thus: Cytotoxicity against human NCI-H2052 cells after 48 hrs by sulforhodamine B assay. The note with it: NCI-H2052, 48 h. The format is functional, cell-based. The method, boiled down:
as §2

Assay [10] can be described thus: Cytotoxicity against human LPc067 cells after 48 hrs by sulforhodamine B assay. Conditions: LPc067, 48 h. The format is functional, cell-based. The method, boiled down:
as §2

The nature of assay [11]: Cytotoxicity against human LPc006 cells after 48 hrs by sulforhodamine B assay. Conditions: LPc006, 48 h. The format is functional, cell-based. The method, boiled down:
as §2

Assay [12] has as its system NCI-H630. The assay can be described thus: Effect on cell cycle distribution in human NCI-H630 cells assessed as DNA content after 24 hrs by flow cytometry. The format is functional, cell-based. The method, boiled down:
as §3
In general terms: Flow cytometry measures light scatter and fluorescence of single cells or particles in a stream.

In assay [13] the test system is ADDP. The assay can be described thus: Effect on cell cycle distribution in human ADDP cells assessed as DNA content after 24 hrs by flow cytometry. The format is functional, cell-based. Put shortly:
as §3

For assay [14], the system named is HS27. Nature of the assay: Cytotoxicity against immortalized human HS27 cells after 48 hrs by sulforhodamine B assay. Conditions: HS27, 48 h. The format is functional, cell-based. Put shortly:
as §2

Assay [15] deals with NCI-H2452. The assay can be described thus: Cytotoxicity against human NCI-H2452 cells after 48 hrs by sulforhodamine B assay. The format is functional, cell-based. The note with it: NCI-H2452, 48 h. Put shortly: as §2
Assay [16] deals with NCI-H630. The assay can be described thus: Cytotoxicity against human NCI-H630 cells after 48 hrs by sulforhodamine B assay. The format is functional, cell-based. The note with it: NCI-H630, 48 h. Put shortly:
as §2

Assay [17] deals with T1, L-lactate dehydrogenase A chain. The assay can be described thus: Competitive inhibition of human LDH-A using NADH as substrate after 5 mins by calorimetric assay relative to control. Put shortly:
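Ki values from Lineweaver-Burk double-reciprocal plots. Enzyme is purified human LDH5 (LDH-A4), 0.005 units, in 100 mM sodium phosphate pH 7.4 at 37 °C. Pyruvate is held saturating at 2 mM while NADH is varied from 12.5 to 150 µM. Inhibitor is at 25–100 µM. NADH oxidation is read as A340 every 30 s for 5 min, in triplicate.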

In assay [18] the test system is ADDP cell line. The assay can be described thus: Induction of apoptosis in human ADDP cells assessed as appearance of sub-G1 cell subpopulation at compound IC50 after 24 hrs by flow cytometry. The format is functional, cell-based. The method, boiled down:
as §3

A short description of assay [19]: Cytotoxicity against immortalized human HPNE cells expressing human TERT after 48 hrs by sulforhodamine B assay. The format is functional, cell-based. The method, boiled down: as §2
For assay [20], the system named is HeLa. Nature of the assay: Reduction in lactate production in perfused human HeLa cells assessed as lactate to glucose ratio at 500 uM after 12 hrs by NMR spectroscopy using D-[1,6-13C2]glucose as substrate relative to control. The format is functional. Put shortly: (§4)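 HeLa cells are grown in RPMI-1640 with 10% FBS to 80% confluency, then washed for 15 min in glucose-free DMEM. Medium is replaced with DMEM containing 10 mM D-[1,6-13C2]glucose. Compound is added from 100× DMSO stocks (1% DMSO final), with vehicle controls, at 37 °C under normoxia. Medium is sampled at 6 and 12 h. 13C NMR gives the lactate-C3 (20.28 ppm) to glucose-C6 (60.95 ppm) peak-area ratio.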

The test system of assay [21] is NCI-H28. The assay can be described thus: Cytotoxicity against human NCI-H28 cells after 48 hrs by sulforhodamine B assay. The format is functional, cell-based. Conditions: NCI-H28, 48 h. The method, boiled down: as §2
Assay [22] relates to A2780. Nature of the assay: Cytotoxicity against human A2780 cells after 48 hrs by sulforhodamine B assay. The format is functional, cell-based. The note with it: A2780, 48 h. Put shortly:
as §2

Assay [23] addresses T1, L-lactate dehydrogenase A chain. The assay can be described thus: Competitive inhibition of human LDH-A using pyruvate as substrate after 5 mins by calorimetric assay relative to control. The method, boiled down:
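Ki values from Lineweaver-Burk double-reciprocal plots. Enzyme is purified human LDH5 (LDH-A4), 0.005 units, in 100 mM sodium phosphate pH 7.4 at 37 °C. NADH is held saturating at 200 µM while sodium pyruvate is varied from 25 µM to 1 mM. Inhibitor is at 25–100 µM. A340 decrease is read every 30 s for 5 min, in triplicate.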

The subject of assay [24] is HeLa. Nature of the assay: Reduction in lactate production in perfused human HeLa cells at < 400 uM after 12 hrs by NMR spectroscopy using D-[1,6-13C2]glucose as substrate. The format is functional, cell-based. Put shortly: as §4
For assay [25], the system named is HeLa. Nature of the assay: Reduction in lactate production in perfused human HeLa cells at 400 uM after 12 hrs by NMR spectroscopy using D-[1,6-13C2]glucose as substrate. The format is functional. Set-up: scale not given: the % may be the effect or the level left. The method, boiled down: as §4

Molecules are shown by their SMILES. Calls of active or inactive are those of the source. No cut-off for these calls is given here. A value given as a limit tells only on which side of the number the result lay.

As a reminder, the inhibition is the change of the read-out against control, counted positive when it falls. Turning to `COn1c(C(=O)O)cc2ccc(-c3ccccc3)cc21`, the inhibition result in assay [1] and in [2] was “inactive” in each case.

As for `COC(=O)c1cc2ccc(-c3ccccc3)cc2n1O`, the inhibition is 4% in assay [1] and 8% in [2].

The term IC50 denotes the concentration that gives 50% inhibition. What is called Ki is a dissociation constant, usually derived from enzyme kinetics or from competition with a known ligand. In the case of `O=C(O)c1cc2ccc(-c3ccccc3)cc2n1O`, the IC50 in assay [3] was found to be 2.4 µM; in assay [5], 0.36 µM; in assay [7], 16.3 µM; in assay [8] it was 32.3 µM; in [9], 50.5 µM; in assay [10], 18.2 µM. The IC50 in assay [11] is 15.7 µM; in assay [14] it was more than 100 µM; in [15] it was 21.3 µM; in assay [16], 15.1 µM; in assay [19], more than 100 µM; in assay [21], 7.8 µM. This compound also gave an IC50 in [22] of 10.1 µM. The inhibition is less than 3% in [4] and 84% in [1]. Also, the result in assay [6] and in assay [18] was Active. The Activity entry in assay [12] and in assay [13] was “Dose-dependent effect” each time. The Ki in assay [17] amounted to 19.8 µM; in assay [23], 35.4 µM. The Ratio in [20] is 0.12.

As for `O=C(O)c1cc2cc(-c3ccccc3)ccc2n1O`, the half-maximal inhibitory concentration (IC50) was determined as 2.5 µM in assay [3]; 0.1 µM in assay [5]; 14.6 µM in assay [7]; 48.8 µM in [8]; 62.4 µM in assay [9]; 20.9 µM in [10]. For the same compound, the IC50 was 14.3 µM in [11]; more than 100 µM in [14]; 45.3 µM in assay [15]; 17.7 µM in assay [16]; more than 100 µM in [19]; 5.8 µM in assay [21]. Further, the IC50 in assay [22] turned out to be 13.7 µM. Moreover, the figures for the inhibition in [4] and in assay [1] were less than 3% and 99%, respectively. Moreover, the outcome in assay [6] and in assay [18] was Active. The Activity result in assay [12] and in assay [13] was “Dose-dependent effect” throughout. Besides, the Ki came out at 10.4 µM in assay [17] and 15.7 µM in [23].

Regarding `O=C(O)c1cc2ccc(-c3nn[nH]n3)cc2n1O`, the inhibition in assay [1] worked out at 11%.

The compound `O=C(O)c1cc2c(Br)cccc2n1O` yielded an inhibition in assay [1] of 32%.

`O=C(O)c1cc2cc(-c3ccccc3)ccc2[nH]1`: the inhibition entry in assay [1] and in assay [2] was “Active” in each case.

On to `O=C(O)c1cc2c(C(F)(F)F)cc(-c3ccccc3)cc2n1O`, for which the IC50 in assay [3] was found to be 10.6 µM; in assay [5], 0.9 µM; in [7] it was 17 µM; in [8], 41.2 µM; in assay [9] it was 73.2 µM; in assay [10], 13.5 µM. Besides, the IC50 in assay [11] is 16.3 µM; in [14], more than 100 µM; in [15], 90.2 µM; in [16], 31.5 µM; in assay [19], more than 100 µM; in assay [21], 11.4 µM. The compound also registered a 50% inhibitory concentration (IC50) in assay [22] of 10.8 µM. The inhibition amounted to 11% in assay [4], 87% in assay [1] and 11% in assay [2]. The result in assay [6] and in [18] was Active. The Activity entry is “Dose-dependent effect” in assay [12], “Dose-dependent effect” in assay [13] and 20% in assay [25]. The outcome in assay [24] was inactive. The Ki was 8.9 µM in assay [17] and 4.7 µM in assay [23]. Further, the Ratio in assay [20] was less than 0.01.

Source of the values: ChEMBL document CHEMBL1687923, “Discovery of N-hydroxyindole-based inhibitors of human lactate dehydrogenase isoform A (LDH-A) as starvation agents against cancer cells” (J Med Chem, 2011).
